Calls of active or inactive are those of the source. No cut-off for these calls is given here.
How the values were obtained:
[1] = tested on: BV-2; assay: Cytotoxicity against […] BV2 cells assessed as reduction in cell viability up to 80 uM after 24 hrs by MTT assay; format: cell-based; details: bv-2, 24 h
How it was run: (§1)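 BV2 cells (1 × 10^5 cells/well) exposed to compound for 24 h, at concentrations up to 80 μM. MTT added to 0.5 mg/mL final for 3 h. Formazan dissolved in acidic 2-propanol and read at 540 nm. Untreated cells set as 100% viability.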

[2] = tested on: BV-2; assay: Antiinflammatory activity in […] BV2 cells assessed as inhibition of LPS-induced NO production preincubated for 3 hrs followed by LPS stimulation measured after 24 hrs by Griess assay; format: functional, cell-based
How it was run: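 BV2 cells pretreated with compound for 3 h, then LPS (1 μg/mL) for 24 h. Nitrite in conditioned medium taken as NO indicator. Supernatant mixed 1:1 with Griess reagent (0.1% N-(1-naphthyl)ethylenediamine, 1% sulfanilamide in 5% phosphoric acid), 10 min at room temperature. A540 read. Concentration from a sodium nitrite standard curve made in phenol red-free DMEM. IC50 reported.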

[3] = tested on: BV-2; assay: Cytotoxicity against […] BV2 cells assessed as reduction in cell viability up to 40 uM after 24 hrs by MTT assay; format: cell-based; details: bv-2, 24 h; how it was run: as §1
[4] = tested on: BV-2; assay: Antiinflammatory activity in […] BV2 cells assessed as inhibition of LPS-induced PGE2 production preincubated for 3 hrs followed by LPS stimulation measured after 24 hrs by ELISA; format: functional, cell-based
How it was run: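 Pretreatment of BV2 cells with compound for 3 h, then LPS (1 μg/mL) stimulation for 24 h. PGE2 in culture medium measured by ELISA/enzyme immunoassay kit.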

[5] = tested on: BV-2; assay: Inhibition of iNOS protein expression level in LPS-induced […] BV2 cells preincubated for 3 hrs followed by LPS stimulation measured after 24 hrs by Western blot analysis; format: functional, cell-based
How it was run: (§2)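 BV2 cells pretreated 3 h with compound, then LPS (1 μg/mL) for 24 h. Cells lysed in 20 mM Tris-HCl pH 7.4 with protease inhibitors. Protein quantified by Lowry. Equal protein run on 7.5% and 12% SDS-PAGE, transferred to nitrocellulose and probed with anti-iNOS, anti-COX-2 and anti-actin antibodies, ECL detection.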

[6] = tested on: BV-2; assay: Inhibition of COX2 protein expression level in LPS-induced […] BV2 cells preincubated for 3 hrs followed by LPS stimulation measured after 24 hrs by Western blot analysis; format: functional, cell-based; how it was run: as §2
[7] = tested on: BV-2; assay: Antiinflammatory activity in LPS-induced […] BV2 cells assessed as inhibition of IL-1beta mRNA expression level preincubated for 3 hrs followed by LPS stimulation measured after 6 hrs by qRT-PCR analysis; format: functional, cell-based
How it was run: (§3)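 BV2 microglia in DMEM with 10% heat-inactivated FBS, penicillin/streptomycin and 2 mM L-glutamine, 37 °C, 5% CO2. Cells incubated with compound for 3 h, then LPS (1 μg/mL) for 6 h. Il1b, Il6 and Tnf mRNA measured by RT-qPCR with GAPDH as endogenous control. Relative expression by comparative Ct (2−ΔΔCt). Mean of three independent experiments.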

[8] = tested on: BV-2; assay: Antiinflammatory activity in LPS-induced […] BV2 cells assessed as inhibition of IL-6 mRNA expression level preincubated for 3 hrs followed by LPS stimulation measured after 6 hrs by qRT-PCR analysis; format: functional, cell-based; how it was run: as §3
[9] = tested on: BV-2; assay: Antiinflammatory activity in LPS-induced mouse BV2 cells assessed as inhibition of TNF-alpha mRNA expression level preincubated for 3 hrs followed by LPS stimulation measured after 6 hrs by qRT-PCR analysis

Row | SMILES | Activity [1] | IC50 ([2]; Mus musculus) | Activity [3] | inhibition [4] | inhibition [5] | inhibition [6] | inhibition [7] | inhibition [8] | inhibition [9] | inhibition [2]
1 | CCCCCCCC[C@H](O)c1cc(OC)c(CO)c(=O)o1 | Toxic | 15 µM | Non-Toxic | Dose-dependent effect | Dose-dependent effect | Dose-dependent effect | Dose-dependent effect | Dose-dependent effect | Dose-dependent effect | –
2 | COc1cc([C@@H](O)CCCCCC[C@@H](C)O)oc(=O)c1CO | – | – | – | – | – | – | – | – | – | inactive

Source: ChEMBL document CHEMBL4251717, “Bioactive α-Pyrone Derivatives from the Endolichenic Fungus Dothideomycetes sp. EL003334” (J Nat Prod, 2018)
